ChEMBL document CHEMBL1649139, “A novel gene, erm(41), confers inducible macrolide resistance to clinical isolates of Mycobacterium abscessus but is absent from Mycobacterium chelonae” (2009)

Legend:
Format in all cases: functional
[1] = tested on: Mycobacteroides abscessus; test: Antimicrobial activity against Mycobacterium abscessus isolate MC879-2 at day 9 preincubated with 0.1 ug/ml erythromycin for 3 days by broth microdilution method
[2] = tested on: Mycobacteroides abscessus; test: Antimicrobial activity against Mycobacterium abscessus isolate MC879-2 at day 3 preincubated with 0.1 ug/ml for 3 days by broth microdilution method
[3] = tested on: Mycobacteroides abscessus; test: Antimicrobial activity against Mycobacterium abscessus isolate MC1448 at day 5 preincubated with 0.1 ug/ml for 3 days by broth microdilution method
Procedure, shortened: (§1)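 Clarithromycin MIC by broth microdilution following CLSI guidelines. Before testing, organisms were preincubated for 3 days in medium alone or in clarithromycin or erythromycin (0.01–1 μg/ml), long enough for at least two generations judged by turbidity increase. MICs were read on day 3 and again on extended incubation out to day 14.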

[4] = tested on: Mycobacteroides abscessus; test: Antimicrobial activity against Mycobacterium abscessus isolate MC1448 at day 7 preincubated with 0.1 ug/ml for 3 days by broth microdilution method; procedure, shortened: as §1
[5] = tested on: Mycobacteroides abscessus; test: Antimicrobial activity against Mycobacterium abscessus isolate MC879-2 at day 9 preincubated with 0.1 ug/ml for 3 days by broth microdilution method
[6] = tested on: Mycobacteroides abscessus; test: Antimicrobial activity against Mycobacterium abscessus isolate MC958 on day 10 by broth microdilution method; conditions: isolate MC958, 240 h
[7] = tested on: Mycolicibacterium smegmatis; test: Antimicrobial activity against Mycobacterium smegmatis transformed with erm allele Mycobacterium abscessus isolate MC958 preincubated with 2 ug/ml erythromycin for 20 to 24 hrs by broth microdilution method
[8] = tested on: Mycolicibacterium smegmatis; test: Antimicrobial activity against Mycobacterium smegmatis transformed with erm allele Mycobacterium abscessus isolate MAB30 by broth microdilution method
[9] = tested on: Mycolicibacterium smegmatis; test: Antimicrobial activity against Mycobacterium smegmatis transformed with erm allele Mycobacterium abscessus isolate MC1082 by broth microdilution method
[10] = tested on: Mycobacteroides abscessus; test: Antimicrobial activity against Mycobacterium abscessus isolate MC879 at day 3 by broth microdilution method; conditions: isolate MC879, 72 h
Procedure, shortened: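 Clarithromycin MIC by broth microdilution following CLSI guidelines. Organisms were preincubated […], for 3 days before the assay. This allowed at least two generations, judged by the rise in turbidity. The MIC was read at the stated day, with incubation extended from day 3 to as long as 14 days.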

[11] = tested on: Mycobacteroides abscessus; test: Antimicrobial activity against Mycobacterium abscessus isolate MC719 at day 5 by broth microdilution method; conditions: isolate MC719, 120 h; procedure, shortened: as §1
[12] = tested on: Mycobacteroides abscessus; test: Antimicrobial activity against Mycobacterium abscessus isolate MC720 at day 5 by broth microdilution method; conditions: isolate MC720, 120 h; procedure, shortened: as §1
[13] = tested on: Mycobacteroides abscessus; test: Antimicrobial activity against Mycobacterium abscessus isolate MC724 at day 7 by broth microdilution method; conditions: isolate MC724, 168 h
Procedure, shortened: (§2)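 Clinical M. abscessus isolates were preincubated for 3 days, either in medium alone or in clarithromycin or erythromycin at 0.01 to 1 μg/ml, allowing at least two generations of growth judged by turbidity. The clarithromycin MIC was then determined by CLSI-conforming broth microdilution, with plates read on day 3 and on extended incubation (days 5 to 14).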

[14] = tested on: Mycobacteroides abscessus; test: Antimicrobial activity against Mycobacterium abscessus isolate MC1082 at day 3 by broth microdilution method; conditions: isolate MC1082, 72 h
Procedure, shortened: (§3)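 Clarithromycin MIC by CLSI-conforming broth microdilution. Before testing, cultures were preincubated for 3 days, either in medium alone or in clarithromycin or erythromycin (tested range 0.01–1 μg/ml). Preincubation ran for at least two generations, judged by turbidity increase. Plates were read on day 3 and on extended incubation at days 5 to 14.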

[15] = tested on: Mycobacteroides abscessus; test: Antimicrobial activity against Mycobacterium abscessus isolate MC1028 at day 14 by broth microdilution method; conditions: isolate MC1028, 336 h; procedure, shortened: as §3
[16] = tested on: Mycobacteroides abscessus; test: Antimicrobial activity against Mycobacterium abscessus isolate MC1082 at day 3 preincubated with 0.1 ug/ml erythromycin for 3 days by broth microdilution method; procedure, shortened: as §3
[17] = tested on: Mycobacteroides abscessus; test: Antimicrobial activity against Mycobacterium abscessus isolate MAB30 at day 5 preincubated with 0.1 ug/ml erythromycin for 3 days by broth microdilution method; procedure, shortened: as §3
[18] = tested on: Mycobacteroides abscessus; test: Antimicrobial activity against Mycobacterium abscessus isolate MC1028 at day 7 preincubated with 0.1 ug/ml erythromycin for 3 days by broth microdilution method; procedure, shortened: as §3
[19] = tested on: Mycobacteroides abscessus; test: Antimicrobial activity against Mycobacterium abscessus isolate MC720 at day 5 preincubated with 0.1 ug/ml erythromycin for 3 days by broth microdilution method; procedure, shortened: as §2
[20] = tested on: Mycobacteroides abscessus; test: Antimicrobial activity against Mycobacterium abscessus isolate MC723 at day 5 preincubated with 0.1 ug/ml erythromycin for 3 days by broth microdilution method; procedure, shortened: as §2
[21] = tested on: Mycobacteroides abscessus; test: Antimicrobial activity against Mycobacterium abscessus isolate MC879 at day 7 preincubated with 0.1 ug/ml erythromycin for 3 days by broth microdilution method
Procedure, shortened: (§4)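 To test inducible resistance, cultures were preincubated for 3 days in clarithromycin or erythromycin, within 0.01–1 μg/ml. The period was set so cultures passed at least two generations, judged by turbidity increase. Clarithromycin MIC was then determined by CLSI-conforming broth microdilution and read on the stated day, from day 3 up to 14.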

[22] = tested on: Mycobacteroides abscessus; test: Antimicrobial activity against Mycobacterium abscessus isolate MC720 at day 7 preincubated with 0.1 ug/ml erythromycin for 3 days by broth microdilution method; procedure, shortened: as §1
[23] = tested on: Mycobacteroides abscessus; test: Antimicrobial activity against Mycobacterium abscessus isolate MC723 at day 7 preincubated with 0.1 ug/ml erythromycin for 3 days by broth microdilution method; procedure, shortened: as §1
[24] = tested on: Mycobacteroides abscessus; test: Antimicrobial activity against Mycobacterium abscessus isolate MC1082 at day 5 preincubated with 0.1 ug/ml for 3 days by broth microdilution method; procedure, shortened: as §3
[25] = tested on: Mycobacteroides abscessus; test: Antimicrobial activity against Mycobacterium abscessus isolate MAB30 at day 7 preincubated with 0.1 ug/ml for 3 days by broth microdilution method; procedure, shortened: as §3
[26] = tested on: Mycobacteroides abscessus; test: Antimicrobial activity against Mycobacterium abscessus isolate MC1082 at day 14 preincubated with 0.1 ug/ml for 3 days by broth microdilution method; procedure, shortened: as §3
[27] = tested on: Mycobacteroides abscessus; test: Antimicrobial activity against Mycobacterium abscessus isolate MC879-2 at day 9 by broth microdilution method; conditions: isolate MC879-2, 216 h
[28] = tested on: Mycobacteroides abscessus; test: Antimicrobial activity against Mycobacterium abscessus isolate MC958 at day 14 preincubated with 0.1 ug/ml erythromycin for 3 days by broth microdilution method; procedure, shortened: as §4
[29] = tested on: Mycobacteroides abscessus; test: Antimicrobial activity against Mycobacterium abscessus isolate MC723 at day 14 preincubated with 0.1 ug/ml erythromycin for 3 days by broth microdilution method; procedure, shortened: as §1
[30] = tested on: Mycobacteroides abscessus; test: Antimicrobial activity against Mycobacterium abscessus isolate MC958 at day 5 preincubated with 0.1 ug/ml for 3 days by broth microdilution method; procedure, shortened: as §2
[31] = tested on: Mycobacteroides abscessus; test: Antimicrobial activity against Mycobacterium abscessus isolate MC719 at day 5 preincubated with 0.1 ug/ml for 3 days by broth microdilution method; procedure, shortened: as §2
[32] = tested on: Mycobacteroides abscessus; test: Antimicrobial activity against Mycobacterium abscessus isolate MC720 at day 9 preincubated with 0.1 ug/ml for 3 days by broth microdilution method; procedure, shortened: as §1
[33] = tested on: Mycobacteroides abscessus; test: Antimicrobial activity against Mycobacterium abscessus isolate MC879 at day 14 preincubated with 0.1 ug/ml for 3 days by broth microdilution method; procedure, shortened: as §4
[34] = tested on: Mycobacteroides abscessus; test: Antimicrobial activity against Mycobacterium abscessus isolate MC719 at day 14 preincubated with 0.1 ug/ml for 3 days by broth microdilution method; procedure, shortened: as §1
[35] = tested on: Mycobacteroides abscessus; test: Antimicrobial activity against Mycobacterium abscessus isolate MC719 at day 5 preincubated with 0.1 ug/ml erythromycin for 3 days by broth microdilution method; procedure, shortened: as §2

Measured: MIC

CC[C@H]1OC(=O)[C@H](C)[C@@H](O[C@H]2C[C@@](C)(OC)[C@@H](O)[C@H](C)O2)[C@H](C)[C@@H](O[C@@H]2O[C@H](C)C[C@H](N(C)C)[C@H]2O)[C@](C)(OC)C[C@@H](C)C(=O)[C@H](C)[C@@H](O)[C@]1(C)O [CLARITHROMYCIN]
1 µg/mL: [11] | [12]
≤ 0.5 µg/mL: [8] | [9] | [10] | [14] | [15] | [16] | [17] | [18] | [24] | [25] | [26]
8 µg/mL: [13]
16 µg/mL: [7]
4 µg/mL: [19] | [20] | [30] | [31] | [35]
32 µg/mL: [6]
> 32 µg/mL: all other assays above
